Laboratory results published in ChEMBL document CHEMBL1833959, “Itraconazole side chain analogues: structure-activity relationship studies for inhibition of endothelial cell proliferation, vascular endothelial growth factor receptor 2 (VEGFR2) glycosylation, and hedgehog signaling” (2011).
The source made the active and inactive calls. The rule behind the calls is not given here.

Tests used:
[1] = Ratio of itraconazole IC50 to compound IC50 for antiproliferative activity against mouse Ptch+/- p53-/- medulloblastoma cells isolated from allografts in nude Harlan mouse after 96 hrs; type: functional, Medulloblastoma cell
Procedure, shortened: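 Ptch−/+;p53−/− MB cells from nude-mouse allografts (ficoll-purified, three neurosphere passages, CD15 confirmed by flow cytometry) disaggregated and seeded in NBMedia with multiple analogue concentrations for 96 h. Cell number read by MTS-type CellTiter 96 AQueous absorbance; IC50 fitted from dose–response curves of mean corrected absorbance normalized to control, expressed relative to itraconazole.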

[2] = molecular target: Vascular endothelial growth factor receptor 2 (Homo sapiens) (UniProt P35968); assay: Inhibition of VEGFR2 glycosylation in human HUVEC cells at 2 uM after 24 hrs by Western blot analysis; type: cell-based
Procedure, shortened: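 Pooled HUVEC (passage ≤8, EGM-2) seeded 5 × 10^4 per well, recovered overnight, then given fresh media with analogue added from 200X DMSO stocks; 24 h exposure. Cells lysed in 2X SDS sample buffer (ice 10 min, boiled 10 min), 6% SDS-PAGE, PVDF blot probed with anti-VEGFR2 and HRP anti-rabbit IgG, ECL detection.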

HUVEC [3] = assay: Ratio of itraconazole IC50 to compound IC50 for antiangiogenic activity in human HUVEC cells assessed as inhibition of cell proliferation; type: functional
[4] = Inhibition of hedgehog signaling pathway in mouse Ptch+/- p53-/- medulloblastoma cells assessed as inhibition of receptor-mediated Gli1 transcriptional activity at antiproliferative IC90 concentration after 24 hrs by RT-PCR analysis relative to control
HUVEC [5] = assay: Ratio of itraconazole IC50 to compound […] for antiangiogenic activity in human HUVEC cells assessed as inhibition of cell proliferation; type: functional

Vascular endothelial growth factor receptor 2 (Homo sapiens), sequence (P35968 whole entry): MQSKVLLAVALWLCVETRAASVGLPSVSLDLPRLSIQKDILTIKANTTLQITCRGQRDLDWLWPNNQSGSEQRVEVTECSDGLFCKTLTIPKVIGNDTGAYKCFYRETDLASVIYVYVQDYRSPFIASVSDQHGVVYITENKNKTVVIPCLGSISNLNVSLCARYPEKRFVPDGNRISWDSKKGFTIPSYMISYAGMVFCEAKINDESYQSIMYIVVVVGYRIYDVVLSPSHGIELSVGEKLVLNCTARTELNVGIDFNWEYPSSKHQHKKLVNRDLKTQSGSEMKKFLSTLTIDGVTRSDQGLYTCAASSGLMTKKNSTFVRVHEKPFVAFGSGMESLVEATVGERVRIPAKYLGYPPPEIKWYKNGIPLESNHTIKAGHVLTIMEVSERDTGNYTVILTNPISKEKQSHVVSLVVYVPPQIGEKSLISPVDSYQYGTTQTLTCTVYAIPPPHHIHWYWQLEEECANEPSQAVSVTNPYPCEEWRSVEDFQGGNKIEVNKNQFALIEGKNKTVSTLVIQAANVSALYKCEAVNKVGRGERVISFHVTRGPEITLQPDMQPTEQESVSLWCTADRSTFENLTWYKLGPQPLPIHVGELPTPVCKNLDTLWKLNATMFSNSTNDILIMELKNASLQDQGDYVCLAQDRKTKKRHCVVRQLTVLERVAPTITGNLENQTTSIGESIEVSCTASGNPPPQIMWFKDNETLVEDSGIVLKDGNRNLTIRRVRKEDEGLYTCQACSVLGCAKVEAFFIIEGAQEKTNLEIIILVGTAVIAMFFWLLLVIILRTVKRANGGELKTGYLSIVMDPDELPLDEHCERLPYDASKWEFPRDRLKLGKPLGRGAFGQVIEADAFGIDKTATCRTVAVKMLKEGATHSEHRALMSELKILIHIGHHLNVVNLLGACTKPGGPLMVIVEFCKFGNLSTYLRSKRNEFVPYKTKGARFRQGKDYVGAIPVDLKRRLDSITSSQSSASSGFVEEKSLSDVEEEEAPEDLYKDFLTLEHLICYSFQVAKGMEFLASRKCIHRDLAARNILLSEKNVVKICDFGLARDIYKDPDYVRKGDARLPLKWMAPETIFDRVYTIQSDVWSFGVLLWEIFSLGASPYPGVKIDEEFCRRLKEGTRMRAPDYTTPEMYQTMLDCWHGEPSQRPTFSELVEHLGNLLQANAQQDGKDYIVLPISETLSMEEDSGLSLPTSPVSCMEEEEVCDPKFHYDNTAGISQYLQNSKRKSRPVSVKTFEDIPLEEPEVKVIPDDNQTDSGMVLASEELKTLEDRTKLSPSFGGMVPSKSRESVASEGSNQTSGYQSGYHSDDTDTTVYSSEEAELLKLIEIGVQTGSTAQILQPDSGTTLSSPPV

Compound | Ratio IC50 [1] | inhibition [2] | Ratio IC50 (HUVEC [3]) | fold change (FC) [4] | Ratio (HUVEC [5])
CC[C@H](C)n1ncn(-c2ccc(N3CCN(c4ccc(OC[C@@H]5CO[C@](Cn6cncn6)(c6ccc(Cl)cc6Cl)O5)cc4)CC3)cc2)c1=O | 1.5 | Active | 3.2 | – | –
CCn1ncn(-c2ccc(N3CCN(c4ccc(OC[C@@H]5CO[C@@](Cn6cncn6)(c6ccc(Cl)cc6Cl)O5)cc4)CC3)cc2)c1=O | 1.62 | inactive | 2.94 | > 0.45 | –
CC[C@H](C)n1ncn(-c2ccc(N3CCN(c4ccc(OC[C@H]5CO[C@@](Cn6cncn6)(c6ccc(Cl)cc6Cl)O5)cc4)CC3)cc2)c1=O | 2.1 | Active | 3.1 | – | –
Cn1ncn(-c2ccc(N3CCN(c4ccc(OC[C@@H]5CO[C@@](Cn6cncn6)(c6ccc(Cl)cc6Cl)O5)cc4)CC3)cc2)c1=O | 2.71 | inactive | 4 | > 0.45 | –
CCCCn1ncn(-c2ccc(N3CCN(c4ccc(OC[C@@H]5CO[C@@](Cn6cncn6)(c6ccc(Cl)cc6Cl)O5)cc4)CC3)cc2)c1=O | 0.7 | inactive | 2.1 | > 0.45 | –
CC[C@H](C)n1ncn(-c2ccc(N3CCN(c4ccc(OC[C@H]5CO[C@](Cn6cncn6)(c6ccc(Cl)cc6Cl)O5)cc4)CC3)cc2)c1=O | 1.3 | Active | 1.6 | – | –
CCCC(C)n1ncn(-c2ccc(N3CCN(c4ccc(OC[C@@H]5CO[C@@](Cn6cncn6)(c6ccc(Cl)cc6Cl)O5)cc4)CC3)cc2)c1=O (mixture of isomers) | 0.38 | Active | 0.75 | < 0.15 | –
[N-]=[N+]=NCCCCCCn1ncn(-c2ccc(N3CCN(c4ccc(OC[C@@H]5CO[C@@](Cn6cncn6)(c6ccc(Cl)cc6Cl)O5)cc4)CC3)cc2)c1=O | 0.7 | Active | 0.3 | 0.16 | –
CC[C@@H](C)n1ncn(-c2ccc(N3CCN(c4ccc(OC[C@@H]5CO[C@@](Cn6cncn6)(c6ccc(Cl)cc6Cl)O5)cc4)CC3)cc2)c1=O | 1.4 | Active | 1.1 | – | –
CCC(C)n1ncn(-c2ccc(N3CCN(c4ccc(OCC5COC(Cn6cncn6)(c6ccc(Cl)cc6Cl)O5)cc4)CC3)cc2)c1=O (stereo not drawn) [ITRACONAZOLE] | 1 | Active | 1 | < 0.15 | –
CC[C@@H](C)n1ncn(-c2ccc(N3CCN(c4ccc(OC[C@H]5CO[C@](Cn6cncn6)(c6ccc(Cl)cc6Cl)O5)cc4)CC3)cc2)c1=O | 1.7 | Active | 2.5 | – | –
CCCn1ncn(-c2ccc(N3CCN(c4ccc(OC[C@@H]5CO[C@@](Cn6cncn6)(c6ccc(Cl)cc6Cl)O5)cc4)CC3)cc2)c1=O | 1.01 | Active | 1.06 | < 0.15 | –
C#CCCCn1ncn(-c2ccc(N3CCN(c4ccc(OC[C@H]5CO[C@](Cn6cncn6)(c6ccc(Cl)cc6Cl)O5)cc4)CC3)cc2)c1=O | 0.71 | inactive | 0.14 | < 0.15 | –
CC[C@@H](C)n1ncn(-c2ccc(N3CCN(c4ccc(OC[C@@H]5CO[C@](Cn6cncn6)(c6ccc(Cl)cc6Cl)O5)cc4)CC3)cc2)c1=O | 2.3 | inactive | 3.7 | – | –
O=C(c1ccccc1)c1ccc(OCCCCCCn2ncn(-c3ccc(N4CCN(c5ccc(OC[C@@H]6CO[C@@](Cn7cncn7)(c7ccc(Cl)cc7Cl)O6)cc5)CC4)cc3)c2=O)cc1 | 0.8 | inactive | >69.9 | > 0.45 | –
CC(C)Cn1ncn(-c2ccc(N3CCN(c4ccc(OC[C@@H]5CO[C@@](Cn6cncn6)(c6ccc(Cl)cc6Cl)O5)cc4)CC3)cc2)c1=O | 0.86 | Active | 1.32 | > 0.45 | –
CCC1(Cn2ncn(-c3ccc(N4CCN(c5ccc(OC[C@@H]6CO[C@@](Cn7cncn7)(c7ccc(Cl)cc7Cl)O6)cc5)CC4)cc3)c2=O)COC1 | 0.74 | Active | 0.77 | 0.16 | –

Compound | Ratio IC50 [1] | inhibition [2] | Ratio IC50 (HUVEC [3]) | fold change (FC) [4] | Ratio (HUVEC [5])
N#CCCCCCn1ncn(-c2ccc(N3CCN(c4ccc(OC[C@@H]5CO[C@@](Cn6cncn6)(c6ccc(Cl)cc6Cl)O5)cc4)CC3)cc2)c1=O | 0.84 | Active | 0.18 | 0.16 | –
CCCCCn1ncn(-c2ccc(N3CCN(c4ccc(OC[C@@H]5CO[C@@](Cn6cncn6)(c6ccc(Cl)cc6Cl)O5)cc4)CC3)cc2)c1=O | 0.66 | inactive | 1.09 | < 0.15 | –
CCCCCCCCn1ncn(-c2ccc(N3CCN(c4ccc(OC[C@@H]5CO[C@@](Cn6cncn6)(c6ccc(Cl)cc6Cl)O5)cc4)CC3)cc2)c1=O | 0.67 | inactive | – | < 0.15 | 2.24
CC/C=C\CCn1ncn(-c2ccc(N3CCN(c4ccc(OC[C@@H]5CO[C@@](Cn6cncn6)(c6ccc(Cl)cc6Cl)O5)cc4)CC3)cc2)c1=O | 0.94 | inactive | 0.73 | < 0.15 | –
CCC#CCCn1ncn(-c2ccc(N3CCN(c4ccc(OC[C@@H]5CO[C@@](Cn6cncn6)(c6ccc(Cl)cc6Cl)O5)cc4)CC3)cc2)c1=O | 1.07 | inactive | 1.09 | < 0.15 | –
CC1(CCn2ncn(-c3ccc(N4CCN(c5ccc(OC[C@@H]6CO[C@@](Cn7cncn7)(c7ccc(Cl)cc7Cl)O6)cc5)CC4)cc3)c2=O)N=N1 | 1.32 | Active | >13.8 | 0.16 | –
CC/C=C/CCn1ncn(-c2ccc(N3CCN(c4ccc(OC[C@@H]5CO[C@@](Cn6cncn6)(c6ccc(Cl)cc6Cl)O5)cc4)CC3)cc2)c1=O | 0.63 | inactive | 1.57 | < 0.15 | –
CCC(CC)n1ncn(-c2ccc(N3CCN(c4ccc(OC[C@@H]5CO[C@@](Cn6cncn6)(c6ccc(Cl)cc6Cl)O5)cc4)CC3)cc2)c1=O | 0.54 | Active | 1.1 | < 0.15 | –
O=c1n(-c2ccc(N3CCN(c4ccc(OC[C@@H]5CO[C@@](Cn6cncn6)(c6ccc(Cl)cc6Cl)O5)cc4)CC3)cc2)cnn1CCCCCCc1ccccc1 | 0.69 | inactive | – | < 0.15 | 1.45
CC[C@@H](C)n1ncn(-c2ccc(N3CCN(c4ccc(OC[C@H]5CO[C@@](Cn6cncn6)(c6ccc(Cl)cc6Cl)O5)cc4)CC3)cc2)c1=O | 1.7 | inactive | 3.9 | – | –
CC(C)CCn1ncn(-c2ccc(N3CCN(c4ccc(OC[C@@H]5CO[C@@](Cn6cncn6)(c6ccc(Cl)cc6Cl)O5)cc4)CC3)cc2)c1=O | 0.41 | Active | 1.42 | < 0.15 | –
CC(C)n1ncn(-c2ccc(N3CCN(c4ccc(OC[C@@H]5CO[C@@](Cn6cncn6)(c6ccc(Cl)cc6Cl)O5)cc4)CC3)cc2)c1=O | 1.06 | inactive | 2.18 | > 0.45 | –
CC1(CCCCCCCn2ncn(-c3ccc(N4CCN(c5ccc(OC[C@@H]6CO[C@@](Cn7cncn7)(c7ccc(Cl)cc7Cl)O6)cc5)CC4)cc3)c2=O)N=N1 | 1.18 | inactive | – | > 0.45 | 1.1
O=c1n(-c2ccc(N3CCN(c4ccc(OC[C@@H]5CO[C@@](Cn6cncn6)(c6ccc(Cl)cc6Cl)O5)cc4)CC3)cc2)cnn1C1CCCCC1 | 0.37 | Active | 0.44 | > 0.45 | –
O=c1[nH]ncn1-c1ccc(N2CCN(c3ccc(OC[C@@H]4CO[C@@](Cn5cncn5)(c5ccc(Cl)cc5Cl)O4)cc3)CC2)cc1 | 0.89 | inactive | 2.78 | < 0.15 | –
CC[C@H](C)n1ncn(-c2ccc(N3CCN(c4ccc(OC[C@@H]5CO[C@@](Cn6cncn6)(c6ccc(Cl)cc6Cl)O5)cc4)CC3)cc2)c1=O | 1.3 | Active | 0.8 | – | –
O=c1n(-c2ccc(N3CCN(c4ccc(OC[C@@H]5CO[C@@](Cn6cncn6)(c6ccc(Cl)cc6Cl)O5)cc4)CC3)cc2)cnn1CC1CCCC1 | 0.5 | Active | 0.5 | 0.16 | –
